This note sets out measurements from ChEMBL document CHEMBL3856209, “Novel pyrazolopyridine derivatives as potential angiogenesis inhibitors: Synthesis, biological evaluation and transcriptome-based mechanistic analysis” (Eur J Med Chem, 2016).

Activity calls are given as the source filed them. The calls are words filed in the database; no cut-off is given here.

Test [1] relates to HUVEC. The experiment in a line: Effect on RETSAT gene expression in serum-starved HUVEC after 24 hrs by microarray analysis relative to control. It is filed as functional, Homo sapiens.
Test [2] deals with HUVEC. The experiment in a line: Effect on MIR181A2HG gene expression in serum-starved HUVEC after 24 hrs by microarray analysis relative to control. The class given is functional, Homo sapiens. A digest of the protocol: (§1)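 Serum-starved confluent HUVEC (pooled from 3–5 donors, passage ≤4) were treated with 2 μM compound or vehicle in 2.5% FBS for 6 h or 24 h, and total RNA was isolated. Hybridization was on Illumina Human-HT12. Data were processed with bgAdjust, vst and rsn normalization. Changes versus DMSO were called by moderated paired t-test at p < 0.05 and |log2 fold change| > 0.5.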

Test [3] deals with HUVEC. The experiment in a line: Effect on IL10 gene expression in serum-starved HUVEC after 24 hrs by microarray analysis relative to control. The class given is functional, Homo sapiens. A digest of the protocol:
(§2)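 Confluent, serum-starved HUVEC (pooled from 3–5 donors, passage ≤4) treated with 2 μM compound or vehicle with 2.5% FBS for 6 h or 24 h. Total RNA hybridized to Illumina Human-HT12 arrays. Data were background-corrected, vst-transformed and rsn-normalized. Hits called by moderated paired t-test versus DMSO-treated cells, p < 0.05 and log2 fold change >|0.5|.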

Test [4] relates to HUVEC. The experiment in a line: Effect on EGR1 gene expression in serum-starved HUVEC after 24 hrs by microarray analysis relative to control. It is filed as functional, Homo sapiens. The procedure, abridged: as §2
Test [5] deals with HUVEC. The experiment in a line: Effect on HJURP gene expression in serum-starved HUVEC after 6 hrs by microarray analysis relative to control. The class given is functional, Homo sapiens.
In test [6] the test system is HUVEC. The experiment in a line: Effect on ASAP1 gene expression in serum-starved HUVEC after 6 hrs by microarray analysis relative to control. It is filed as functional, Homo sapiens. A digest of the protocol:
(§3)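 Confluent serum-starved HUVEC (primary, pooled from 3–5 donors, passage ≤4) treated with 2 μM compound or DMSO vehicle in 2.5% FBS for 6 h or 24 h. Total RNA hybridized to Illumina Human-HT12 arrays, background-corrected, vst-transformed and rsn-normalized. Differential expression versus DMSO by moderated paired t-test (p < 0.05, |log2 fold change| > 0.5).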

Test [7] deals with HUVEC. The experiment in a line: Effect on AURKA gene expression in serum-starved HUVEC after 24 hrs by microarray analysis relative to control. It is filed as functional, Homo sapiens. A digest of the protocol:
as §3

The test system of test [8] is HUVEC. The experiment in a line: Effect on HJURP gene expression in serum-starved HUVEC after 24 hrs by microarray analysis relative to control. The class given is functional, Homo sapiens. The procedure, abridged:
as §2

The subject of test [9] is HUVEC. The experiment in a line: Effect on KIF4A gene expression in serum-starved HUVEC after 24 hrs by microarray analysis relative to control. The class given is functional, Homo sapiens. A digest of the protocol: as §1
The subject of test [10] is HUVEC. The experiment in a line: Effect on KRT18P55 gene expression in serum-starved HUVEC after 6 hrs by microarray analysis relative to control. The class given is functional, Homo sapiens. A digest of the protocol:
as §1

In test [11] the test system is HUVEC. The experiment in a line: Effect on IL1RL1 gene expression in serum-starved HUVEC after 24 hrs by microarray analysis relative to control. The class given is functional, Homo sapiens.
Test [12] deals with HUVEC. The experiment in a line: Effect on F2RL1 gene expression in serum-starved HUVEC after 6 hrs by microarray analysis relative to control. It is filed as functional, Homo sapiens. A digest of the protocol: as §3
For test [13], the system named is HUVEC. The experiment in a line: Effect on RNU1-1 gene expression in serum-starved HUVEC after 6 hrs by microarray analysis relative to control. The class given is functional, Homo sapiens.
Test [14] concerns HUVEC. The experiment in a line: Effect on MYO10 gene expression in serum-starved HUVEC after 24 hrs by microarray analysis relative to control. The class given is functional, Homo sapiens. The procedure, abridged: as §1
Test [15] relates to HUVEC. The experiment in a line: Effect on HLA-DRB4 gene expression in serum-starved HUVEC after 6 hrs by microarray analysis relative to control. It is filed as functional, Homo sapiens. The procedure, abridged: as §2
Test [16] concerns HUVEC. The experiment in a line: Effect on TMEM154 gene expression in serum-starved HUVEC after 24 hrs by microarray analysis relative to control. It is filed as functional, Homo sapiens.
For test [17], the system named is HUVEC. The experiment in a line: Effect on HLA-B gene expression in serum-starved HUVEC after 24 hrs by microarray analysis relative to control. The class given is functional, Homo sapiens. A digest of the protocol: as §2
Test [18] has as its system HUVEC. The experiment in a line: Effect on KIF4A gene expression in serum-starved HUVEC after 6 hrs by microarray analysis relative to control. It is filed as functional, Homo sapiens.
The subject of test [19] is HUVEC. The experiment in a line: Effect on MVD gene expression in serum-starved HUVEC after 24 hrs by microarray analysis relative to control. It is filed as functional, Homo sapiens. A digest of the protocol:
as §1

Test [20] has as its system HUVEC. The experiment in a line: Effect on CCNA2 gene expression in serum-starved HUVEC after 6 hrs by microarray analysis relative to control. The class given is functional, Homo sapiens. The procedure, abridged: (§4)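 Serum-starved confluent HUVEC treated with 2 μM compound or DMSO in 2.5% FBS for 6 h or 24 h; RNA hybridized to Illumina Human-HT12 arrays. Data background-corrected, vst-transformed and rsn-normalized. Differential probes called by moderated paired t-test (limma) at p < 0.05 and log2 fold change >|0.5| vs DMSO.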

The test system of test [21] is HUVEC. The experiment in a line: Effect on SCD gene expression in serum-starved HUVEC after 24 hrs by microarray analysis relative to control. It is filed as functional, Homo sapiens.
Test [22] deals with HUVEC. The experiment in a line: Effect on CYBA gene expression in serum-starved HUVEC after 6 hrs by microarray analysis relative to control. The class given is functional, Homo sapiens. A digest of the protocol:
as §3

Test [23] concerns HUVEC. The experiment in a line: Effect on COL4A3BP gene expression in serum-starved HUVEC after 24 hrs by microarray analysis relative to control. The class given is functional, Homo sapiens. The procedure, abridged: as §3
The subject of test [24] is HUVEC. The experiment in a line: Effect on CD68 gene expression in serum-starved HUVEC after 6 hrs by microarray analysis relative to control. The class given is functional, Homo sapiens. A digest of the protocol:
as §4

Test [25] relates to HUVEC. The experiment in a line: Effect on ANKRD1 gene expression in serum-starved HUVEC after 24 hrs by microarray analysis relative to control. It is filed as functional, Homo sapiens. The procedure, abridged: as §4
In test [26] the test system is HUVEC. The experiment in a line: Effect on PRR11 gene expression in serum-starved HUVEC after 6 hrs by microarray analysis relative to control. The class given is functional, Homo sapiens. The procedure, abridged: as §1
Test [27] in a line: Downregulation of UBE2C gene expression in serum-starved HUVEC at 2 uM after 24 hrs by qRT-PCR analysis. The class given is functional, cell-based. To be noted: Homo sapiens. The procedure, abridged: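 Serum-starved confluent HUVEC treated with 2 μM compound or vehicle in 2.5% FBS for 24 h. Total RNA isolated and qRT-PCR run in triplicate (95 °C 5 min; 40 cycles of 95 °C 5 s, 58 °C 20 s, 72 °C 5 s), normalized to RPS18S. Fold change vs control, n = 3.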
Background: Quantitative PCR measures a nucleic acid by following its amplification.

Test [28] relates to HUVEC. The experiment in a line: Effect on ACSS2 gene expression in serum-starved HUVEC after 6 hrs by microarray analysis relative to control. The class given is functional, Homo sapiens. A digest of the protocol:
as §4

Test [29] concerns HUVEC. The experiment in a line: Effect on PCYT2 gene expression in serum-starved HUVEC after 24 hrs by microarray analysis relative to control. The class given is functional, Homo sapiens.
Test [30] relates to HUVEC. The experiment in a line: Effect on ANTXR1 gene expression in serum-starved HUVEC after 6 hrs by microarray analysis relative to control. The class given is functional, Homo sapiens. A digest of the protocol:
as §4

Test [31] concerns HUVEC. The experiment in a line: Effect on MTSS1 gene expression in serum-starved HUVEC after 6 hrs by microarray analysis relative to control. The class given is functional, Homo sapiens.
In test [32] the test system is HUVEC. The experiment in a line: Effect on VCAM1 gene expression in serum-starved HUVEC after 6 hrs by microarray analysis relative to control. The class given is functional, Homo sapiens.
Test [33] deals with HUVEC. The experiment in a line: Effect on CKS2 gene expression in serum-starved HUVEC after 6 hrs by microarray analysis relative to control. It is filed as functional, Homo sapiens. The procedure, abridged:
as §2

The test system of test [34] is HUVEC. The experiment in a line: Effect on ELMOD1 gene expression in serum-starved HUVEC after 6 hrs by microarray analysis relative to control. The class given is functional, Homo sapiens. The procedure, abridged: as §2
Test [35] concerns HUVEC. The experiment in a line: Effect on ZAK gene expression in serum-starved HUVEC after 24 hrs by microarray analysis relative to control. The class given is functional, Homo sapiens.
The test system of test [36] is HUVEC. The experiment in a line: Effect on FILIP1L gene expression in serum-starved HUVEC after 24 hrs by microarray analysis relative to control. The class given is functional, Homo sapiens. The procedure, abridged:
as §2

The subject of test [37] is HUVEC. The experiment in a line: Effect on ELMOD1 gene expression in serum-starved HUVEC after 24 hrs by microarray analysis relative to control. The class given is functional, Homo sapiens. The procedure, abridged:
as §2

Test [38] relates to HUVEC. The experiment in a line: Effect on ZAK gene expression in serum-starved HUVEC after 6 hrs by microarray analysis relative to control. It is filed as functional, Homo sapiens.

`COc1ccc(Cn2nc(-c3ccccc3)c3cc(Nc4ccc(N5CCN(C)CC5)cc4)nc(N4CCNCC4)c32)cc1`: the log2FC was -0.5409 in test [1], 0.5287 in test [2] and 0.5464 in [3].
For the molecule `COc1ccc(Cn2nc(-c3ccccc3)c3cc(Nc4ccc(N5CCN(C)CC5)cc4)nc(N4CCN(C)CC4)c32)cc1`, the log2FC is on record as 0.5707 in test [4]; -0.6338 in [8]; -0.5756 in test [9]; -0.0175 in [10]; 0.507 in test [14]; 0.8028 in test [16]. For the same molecule, the log2FC in test [17] was -0.5811; in test [19] it was 1.3802; in [20] it was -0.1788; in [21], 1.4341; in [25] it was 0.2203; in test [26], 0.0749. The log2FC in [29] is given as 0.5377; in [32] it was 0.1271. For the same molecule, the “fold change (FC)” value in test [5] is given as -0.1528; in [6], 0.6103; in test [7], -0.6725; in test [11], -0.5903; in [12] it was 0.5398; in test [13] it was -0.6255. Also, the “fold change (FC)” value is 0.3506 in test [15]; 0.0285 in [18]; 0.1437 in test [22]; -0.1456 in test [23]; 0.5187 in test [24]; 0.2037 in test [28]. Besides, the “fold change (FC)” value in test [30] is reported as 0.1452; in [31] it was 0.2099. The outcome in test [27] was Active.
For the molecule `COc1ccc(Cn2nc(-c3ccccc3)c3cc(Cl)nc(N4CCNCC4)c32)cc1`, the log2FC in [33] is reported as 0.2477; in [34], -0.1337; in test [35], 0.0198; in test [36] it was 0.0497; in test [37], -0.514; in test [38] it was 0.5589.
